The values that follow come from ChEMBL document CHEMBL1136771, “Differential binding modes of diacylglycerol (DAG) and DAG lactones to protein kinase C (PK-C)” (J Med Chem, 2003).

This data set in a line: Partition coefficient (logP). It is filed as physicochemical. The settings on record: octanol/water. Summed up: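 Octanol/water log P was calculated, not measured, using a fragment-based atom/fragment-contribution estimation program applied to each ligand structure.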
A word on the logP: it is a log measure of how a compound divides between an organic and an aqueous phase. In turn, `CC(C)C(CC(=O)OC[C@H](CO)OC(=O)CC(C(C)C)C(C)C)C(C)C` returned a logP of 5.8.

Regarding `CC(C)C/C=C1/CC(CO)(COC(=O)CC(C(C)C)C(C)C)OC1=O` (stereo not given), the logP is 4.1.

`CC(C)=C1CC(CO)(COC(=O)CC(C(C)C)C(C)C)OC1=O` (stereo not given): the logP was 3.2.

`CC(C)C(=CC(=O)O[C@@H](CO)COC(=O)CC(C(C)C)C(C)C)C(C)C` came in with a logP of 5.7.

Consider `CC(C)CC(=O)OCC1(CO)CC(=C(C(C)C)C(C)C)C(=O)O1` (stereo not given), for which the logP is 3.2.

In the case of `CC(C)CC(=O)OCC1(CO)C/C(=C/CC(C(C)C)C(C)C)C(=O)O1` (stereo not given), the logP came to 4.1.

In turn, `CC(C)C/C=C1\CC(CO)(COC(=O)CC(C(C)C)C(C)C)OC1=O` (stereo not given) displayed a logP of 4.1.

`CC(C)CC(=O)OCC1(CO)C/C(=C\CC(C(C)C)C(C)C)C(=O)O1` (stereo not given): the logP turned out to be 4.1.

`CC(C)=CC(=O)O[C@@H](CO)COC(=O)CC(C(C)C)C(C)C` returned a logP of 3.9.

As for `CC(C)CC(=O)OC[C@H](CO)OC(=O)C=C(C(C)C)C(C)C`, the logP amounted to 3.9.
